NPY-Y1 PAM-ag – human NPY-Y1 potentiation or agonism, primary screen. P25929. NPY-Y1 expressing cells, potentiator/agonist activation. activation, % at 3.6 µM. 220,000 tested, 0.37% active; in the data active = activation above about 33%, passing the limit was not always enough;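 also: cells stimulated with NPY at EC10 then isoproterenol at EC100; 0% = low agonist plus stimulus and 100% = saturating agonist plus stimulus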
NPY Y2 blocker – NPY-Y2 (human) receptor antagonism; AID 793; 140,000 tested, 0.99% active; inhibition, % at 2.7 µM; P49146; NPY-Y2 expressing cells, antagonist mode; in the data active = inhibition above about 17%;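 also: 0% = vehicle with agonist challenge and 100% = reference antagonist with challenge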
Target sequence (P49146 whole entry, looked up): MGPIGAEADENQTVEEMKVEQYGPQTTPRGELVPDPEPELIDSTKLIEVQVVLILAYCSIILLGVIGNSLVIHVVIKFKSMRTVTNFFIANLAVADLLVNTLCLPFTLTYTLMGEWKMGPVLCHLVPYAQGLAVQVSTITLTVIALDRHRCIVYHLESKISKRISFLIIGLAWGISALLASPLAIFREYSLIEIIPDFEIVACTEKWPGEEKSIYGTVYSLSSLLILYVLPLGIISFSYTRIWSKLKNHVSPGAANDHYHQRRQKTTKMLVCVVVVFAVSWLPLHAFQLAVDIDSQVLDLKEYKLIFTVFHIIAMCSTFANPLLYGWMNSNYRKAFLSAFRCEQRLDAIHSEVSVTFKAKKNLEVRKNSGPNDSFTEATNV
NPY-Y1 antag – antagonists of human neuropeptide Y receptor Y1; 200,000 tested, 1% active; AID 1040; inhibition, % at 3.6 µM; HEK293-CNG Y1 cells, membrane potential fluorescence; NPY at EC95, then isoproterenol; P25929;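 active = inhibition above the campaign mean inhibition of all tested compounds plus 3 SD, cut at about 20% in these data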;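 also: 0% = DMSO wells given NPY plus isoproterenol and 100% = isoproterenol alone without NPY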
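material = HEK293 cells with Y1 receptor plus CNG channel | also added = NPY 25 nM then isoproterenol 1 µM plus Ro 20-1724 25 µM | schedule = dye 3 h, compound 60 min room temperature, stimulation 45 min | measured by = membrane potential fluorescence | benchmarks = high control isoproterenol alone, low control NPY with isoproterenol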
NPY-Y2 PAM-ag – potentiators or agonists of human neuropeptide Y receptor Y2 | P49146 | cells expressing NPY-Y2, potentiator/agonist read-out | activation, % at 3.6 µM | 220,000 tested, 0.45% active | AID 1359; in the data active = activation above about 27%;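 also: cells stimulated with NPY near EC25 plus isoproterenol at EC100; 0% = vehicle plus submaximal agonist and 100% = vehicle plus saturating agonist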
NPY-Y1 antag ct – human NPY-Y1 antagonism in NPY-Y2 counter-screen. shares compounds with NPY Y2 blocker. inhibition, % at 3.6 µM. 710 tested, 19% active. cell-based NPY-Y1 antagonism counterscreen; in the data active = inhibition above about 20%;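 also: cells challenged with NPY then isoproterenol with cAMP sensed through a CNG channel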
NPY-Y2 ant conf – confirmation of human neuropeptide Y receptor Y2 antagonists | 710 tested, 32% active | inhibition, % at 2.8 µM | shares compounds with NPY Y2 blocker | HEK293 NPY-Y2 CNG channel, membrane potential fluorescence;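 active = mean inhibition of triplicate wells above the hit cutoff set in the primary screen, cut at about 17% in these data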;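 also: 0% = DMSO with NPY challenge and 100% = BIIE0246 high control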
The depositor's hits bear a star. Only some compounds are listed: those with a hit (about 1.9% of all), similar ones and a draw of the others.

How did CCCNC(=O)COC(=O)/C=C/c1ccc2c(c1)OCO2 do in these assays?
NPY-Y1 PAM-ag: -15; NPY Y2 blocker: 24*; NPY-Y1 antag: 9; NPY-Y2 PAM-ag: -12; NPY-Y1 antag ct: 11; NPY-Y2 ant conf: 7

Results for Cc1cc2c(OCC(O)CN3CCCC3)cccc2[nH]1 (stereo not given) ?
NPY-Y1 PAM-ag: 110*; NPY-Y1 antag: -18; NPY-Y2 PAM-ag: 100*

How did CCOc1ccc(-c2c[n+]3c(n2-c2ccccc2)CCCCC3)cc1 do in these assays?
NPY-Y1 PAM-ag: -33; NPY Y2 blocker: 3; NPY-Y1 antag: 15; NPY-Y2 PAM-ag: 4

What do the screens show for `O=C(Nc1ccc(OC(F)(F)F)cc1)Nc1cccc([N+](=O)[O-])c1`?
NPY-Y1 PAM-ag: 4; NPY Y2 blocker: 0; NPY-Y1 antag: -9; NPY-Y2 PAM-ag: 12

How did COc1ccc(-c2nnc(SCc3nnc(-c4ccc(Cl)cc4)o3)n2-c2ccccc2)cc1 do in these assays?
NPY-Y1 PAM-ag: -2; NPY Y2 blocker: 23*; NPY-Y1 antag: 6; NPY-Y2 PAM-ag: -5; NPY-Y1 antag ct: 18; NPY-Y2 ant conf: 14

Results for NC(=O)/C(=C\c1ccccc1)NC(=O)c1ccc(NC(=O)c2ccccc2)cc1 ?
NPY-Y1 PAM-ag: 2; NPY-Y2 PAM-ag: 3

How did COc1cccc(C(c2nnnn2Cc2ccccc2)N2CCN(C3CCCC3)CC2)c1OC (stereo not given) do in these assays?
NPY-Y1 PAM-ag: -34; NPY Y2 blocker: 18*; NPY-Y1 antag: 0; NPY-Y2 PAM-ag: -12; NPY-Y1 antag ct: 6; NPY-Y2 ant conf: 6

Results for Brc1cccc(-c2nnc(-c3ccccc3)o2)c1 ?
NPY-Y1 PAM-ag: -28; NPY Y2 blocker: 18*; NPY-Y1 antag: 20; NPY-Y2 PAM-ag: -3; NPY-Y1 antag ct: 14; NPY-Y2 ant conf: 13

What do the screens show for `C#CCn1c(S(=O)(=O)Cc2ccc(C)cc2)nc(-c2ccccc2)c1-c1ccccc1`?
NPY-Y1 PAM-ag: -20; NPY Y2 blocker: 21*; NPY-Y1 antag: 16; NPY-Y2 PAM-ag: -17; NPY-Y1 antag ct: 15; NPY-Y2 ant conf: 11

Results for CCC(C)(C(=O)NC1CCCC1)N(Cc1ccco1)C(=O)c1ccccn1 (stereo not given) ?
NPY-Y1 PAM-ag: -14; NPY Y2 blocker: 23*; NPY-Y1 antag: 18; NPY-Y2 PAM-ag: -13; NPY-Y1 antag ct: 14; NPY-Y2 ant conf: 8

What do the screens show for `C/C(=N/OC(=O)c1ccc(C(F)(F)F)cc1)c1oc(C)nc1C`?
NPY-Y1 PAM-ag: 16; NPY-Y2 PAM-ag: 14

Results for CCOC(=O)Cc1csc(SCC(=O)Nc2cc(Cl)ccc2Oc2ccccc2)n1 ?
NPY-Y1 PAM-ag: 9; NPY Y2 blocker: 19*; NPY-Y1 antag: 6; NPY-Y2 PAM-ag: -23; NPY-Y1 antag ct: 7; NPY-Y2 ant conf: 5

What do the screens show for `OCCNCc1cc(Br)ccc1OCc1ccccc1Cl`?
NPY-Y1 PAM-ag: -68; NPY Y2 blocker: 22*; NPY-Y1 antag: 5; NPY-Y2 PAM-ag: -25; NPY-Y1 antag ct: 10; NPY-Y2 ant conf: 16

Results for O=c1c2ccccc2nc2c3ccccc3c(NCCN3CCOCC3)nn12 ?
NPY-Y1 PAM-ag: -40; NPY Y2 blocker: 20*; NPY-Y1 antag: 14; NPY-Y2 PAM-ag: -18; NPY-Y1 antag ct: 17; NPY-Y2 ant conf: 25*

How did Cc1ccc(-c2n[nH]c(=S)n2/N=C/c2c(C)nn(-c3ccccc3)c2C)cc1 do in these assays?
NPY-Y1 PAM-ag: 8; NPY Y2 blocker: 7; NPY-Y1 antag: -2; NPY-Y2 PAM-ag: -7

What do the screens show for `CCC(C(=O)NCc1ccccc1OC)n1nc(C)n2c(cc3occc32)c1=O` (stereo not given)?
NPY-Y1 PAM-ag: -8; NPY Y2 blocker: 5; NPY-Y1 antag: 6; NPY-Y2 PAM-ag: -20

Results for O=c1cc(CSc2ccc(Cl)cc2)nc(-c2ccncc2)[nH]1 ?
NPY-Y1 PAM-ag: -10; NPY-Y1 antag: -3; NPY-Y2 PAM-ag: 4

What do the screens show for `Cc1cccc(N2CCN(C(=O)CCCOc3ccccc3)CC2)c1C`?
NPY-Y1 PAM-ag: -6; NPY Y2 blocker: 19*; NPY-Y1 antag: 19; NPY-Y2 PAM-ag: -16; NPY-Y1 antag ct: 11; NPY-Y2 ant conf: 12

Results for CCOc1ccccc1CN1CCN(Cc2ccon2)CC1CCO (stereo not given) ?
NPY-Y1 PAM-ag: 8; NPY-Y2 PAM-ag: 8
